We go through three molecules from PMC8458252 (Circulation. Heart failure, 2021).

Data set [1] relates to HFrEF patients. The experiment in a line: Supine and orthostatic blood pressure and heart rate in HFrEF patients. The class given is in vivo, human. The essentials:
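Fasted HFrEF patients were randomised 3:1 to one oral liquid dose (10, 30 or 90 mg) or placebo. Supine BP and HR were taken by automated cuff every 10 min from 30 min pre-dose to 120 min post-dose, then every 30 min to 5 h. Orthostatic readings were taken at 60 ± 5 and 240 ± 15 min and on Day 5, after 1, 3 and 5 min standing. Time course versus placebo by ANCOVA; orthostatic change by ANOVA.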

For data set [2], the system named is plasma cGMP and cAMP levels. Briefly: Plasma cAMP and cGMP by LC/MS/MS in HFrEF patients. The class given is in vivo, human. The note with it: baseline versus 2 hours after dosing. The essentials:
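HFrEF patients received one oral dose of test compound (10, 30 or 90 mg) or placebo. Plasma was sampled at baseline and 2 h post-dose and stored frozen. cAMP and cGMP were measured by a validated LC/MS/MS method with quantitation limits of 20 to 5000 […].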

Data set [3] in a line: Plasma pharmacokinetics after single oral dose in HFrEF patients. Format: in vivo, human. The essentials:
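After a single oral liquid dose (10, 30 or 90 mg) in fasted HFrEF patients, plasma was drawn pre-dose and at 5, 15, 30, 45, 90 and 120 min on Day 1, and again on Day 5. Parameters: AUC 0–2 h, Cmax, Tmax, lag time. Half-life was estimated from Day 5 levels relative to peak. Data analysed by two-way repeated-measures ANOVA.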

The next data set concerns PDE3. To be noted: cited from earlier work.
Data set [4] has as its system HFrEF patients. The experiment in a line: Echo-Doppler hemodynamics, baseline versus 2 hours post-dose, in HFrEF patients. The class given is in vivo, human. The essentials:
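Single oral dose (10, 30 or 90 mg, or placebo; randomised 3:1; n=9/dose) in fasted HFrEF patients. Transthoracic 2D Doppler echo at baseline and 120 ± 15 min, read blinded in a core lab. Cuff BP/HR taken at imaging. Outputs: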

A further data set relates to PDE1. The note with it: cited from earlier work.
Data set [5] concerns HFrEF patients. Briefly: 12-lead ECG QTc and Holter arrhythmia monitoring in HFrEF patients. The class given is in vivo, human. The essentials: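 HFrEF patients fasted ≥8 h took one oral liquid dose of test compound (10, 30 or 90 mg) or placebo, randomised 3:1. 12-lead ECG at baseline, 120 ± 15 min post-dose and Day 5 ± 1. Continuous bedside telemetry plus Holter recording. Holter gave hourly supraventricular and ventricular runs and ectopic-beat burden versus pre-dose.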

A further data set concerns PDE5. To be noted: cited from earlier work.
In a further data set the test system is PDE1A. The note with it: read-out: IC50 for PDE1A; cited from earlier work.
In the next data set the test system is PDE1C. To be noted: read-out: IC50 for PDE1C; cited from earlier work.
The subject of data set [6] is HFrEF patients. Briefly: Tolerability / adverse events in HFrEF patients. Format: in vivo, human. The essentials:
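In a blinded, placebo-controlled study, stable HFrEF patients on guideline therapy were randomised 3:1 in sequential cohorts. Each received one oral liquid dose (10, 30 or 90 mg) or placebo after an ≥8 h fast. Monitoring ran 5 h post-dose, with a follow-up visit on Day 5 ± 1 (exam, ECG, blood and urine labs). Adverse events were recorded at each visit per protocol.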

A further data set relates to rats. To be noted: cited from earlier work.

A value given as a limit tells only on which side of the number the result lay.

As a reminder, the half-life is the time in which the quantity being followed falls by half. Broadly, the Tmax is the time at which the peak concentration occurs. Usually IC50 stands for the concentration at which inhibition is half-maximal.

Consider `CN1C(=O)c2c(nn(Cc3ccc(-c4cccc(F)n4)cc3)c2Nc2ccccc2)N2C1=N[C@@H]1CCC[C@@H]12` [ITI-214], for which the “diastolic BP change” value with HFrEF patients [1] (over 2 hours post-dose, each dose) is given as “declined”. The “increase in heart rate” value in the data set with HFrEF patients [1] (single oral dose 10-90 mg) was 5-9 bpm. For the same molecule, the “orthostatic SBP changes versus placebo” value in the data set on HFrEF patients [1] (upon standing) is on record as “No SBP changes were significantly different”. For the same molecule, in [2], the “plasma cAMP level” value is “did not significantly change” and the “plasma cGMP level” value is given as “did not significantly change”. In addition, in data set [3] (after five days, at each dose), the “drug level as % of peak concentration” value is on record as 2-3%. In data set [3] (after oral dosing), the “time at which peak concentration was achieved” value is at most 45 min. The molecule also showed a half-life in [3] (human, plasma, oral) of about 22 h. Besides, the Tmax in [3] (human, plasma, po, 90 mg) fell in the range of 0.75 to 1.1 h. Further, the “selectivity for PDE1 over PDE3” value in the data set on PDE3 is listed as 94,000 fold. In the data set on HFrEF patients [4] (10 mg, baseline to 120 minutes), the “median change in PWRi (mean LV power index)” value is 0.018 (IQR 0.122) Watts/mL^2·10^4 and the “median rise in cardiac output” value is 0.717 L/min. The “E/E’” value with HFrEF patients [4] (30 mg) is “small rise”. In addition, in the data set on HFrEF patients [4] (30 mg, baseline to 120 minutes), the “change in systemic vascular resistance” value is −564 dynes·s/cm^−5, the “median change in PWRi (mean LV power index)” value was 0.143 (IQR 0.154) Watts/mL^2·10^4 and the “median rise in cardiac output” value worked out at 0.830 L/min. Moreover, in the data set on HFrEF patients [4] (90 mg, baseline to 120 minutes), the “change in systemic vascular resistance” value is −370 dynes·s/cm^−5, the “median change in PWRi (mean LV power index)” value is listed as 0.083 (IQR 0.126) Watts/mL^2·10^4 and the “median rise in cardiac output” value came to 0.666 L/min. Besides, in the data set on HFrEF patients [4] (90 mg, pre versus post dose), the “percent increase in cardiac output” value is recorded as 18% and the “percent increase in mPWRi” value was 33%. For the same molecule, in the data set with HFrEF patients [4] (all doses), the “total LV afterload (Ea)” value is reported as “significantly reduced”. In addition, in the data set on HFrEF patients [4] (baseline to 120 minutes), the end-diastolic volume result is recorded as “little effect” and the isovolumic relaxation time result is listed as “little effect”. In addition, in the data set with PDE1 (versus LuAF41228 and LuAF58027), the “potency relative to either Lu-compound (more potent)” value is on record as over 1000 x. In addition, the “change in QTc” value in the data set on HFrEF patients [5] (10 mg, 120 minutes post-dose versus baseline) was 1 ± 9 ms. The “change in QTc” value in the data set with HFrEF patients [5] (10 mg, Day 5 versus baseline) was -13 ± 17 ms. Also, in the data set with HFrEF patients [5] (30 mg, 120 minutes post-dose versus baseline), the “change in QTc” value is -4 ± 18 ms. The “change in QTc” value in the data set with HFrEF patients [5] (30 mg, Day 5 versus baseline) is -19 ± 22 ms. Besides, the “change in QTc” value with HFrEF patients [5] (90 mg, 120 minutes post-dose versus baseline) was -4 ± 24 ms. Moreover, the “change in QTc” value in the data set on HFrEF patients [5] (90 mg, Day 5 versus baseline) was -16 ± 19 ms. The “arrhythmia outcomes (Holter)” value in the data set on HFrEF patients [5] (compared to pre-dosing) is “no clinical change”. Besides, the “selectivity for PDE1 over PDE5” value in the data set with PDE5 is 19,000 fold. Moreover, the 50% inhibitory concentration (IC50) in the data set on PDE1A is 0.035 nM. Also, in the data set on PDE1C, the IC50 is 0.035 nM. Also, in the data set with HFrEF patients [6] (27 subjects treated), the “feeling hot, share of subjects” value is listed as 7%; the “headache, share of subjects” value is listed as 7%; the “hypotension, share of subjects” value is listed as 11%; the “orthostatic hypotension, share of subjects” value is recorded as 11%. Further, in the data set on HFrEF patients [6] (27 subjects treated), the “parosmia, share of subjects” value is listed as 15% and the “taste disorder, share of subjects” value is 7%. Moreover, the “subjects with mild adverse events” value with HFrEF patients [6] (all ITI-214 doses) is 11 of the 27 subjects. In addition, the serious adverse events entry with HFrEF patients [6] (any time in the study) is on record as “no serious adverse events”. For the same molecule, the tolerability entry in the data set with HFrEF patients [6] (single dose) was “well-tolerated”.

As to `CCC(CC)Nc1ncnc2c(OC)c(OC)ccc12` [LuAF41228], in the data set on rats, the “lowering of blood pressure” value is reported as at least 15 mmHg.

Consider `CCOC(=O)C1=C[C@]2(CC)CCCN3CCc4c(n1c1ccccc41)[C@@H]32` [vinpocetine, reference compound], for which the “PDE1 inhibitor potency relative to ITI-214 (less potent)” value in the data set on PDE1 is recorded as < 10^6.
